Molecules are shown by their SMILES. Out of some 300,000 compounds screened, about 1,000 (0.33%) were called active.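 Rule for the calls: active = inhibition above the mean of all tested compounds plus 3 SD, set per screening campaign (cut at about 45% in these data); inactive = the rest.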 The entries come from a sample that favours actives as a whole.

The test relates to HCV core protein (residues 1-106) dimerization. In words: blockers of core106 self-association – biochemical, TR-FRET, high-throughput, primary screen (AID 1899). Conditions: TR-FRET GST/Flag-core106 dimerization, 1536-well; at 5 µM; hits give high values. Summed up: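 Assay system: Tagged HCV core106 pair (GST and Flag) | Buffer or medium: KF-containing HEPES buffer, pH 7.45, DTT, CHAPS, BSA | Also added: Eu donor and XL665 acceptor anti-tag antibodies | Dosing: One concentration, 5 µM, in 0.5% DMSO | Timing: 4 h at 22.5 °C | Technique: TR-FRET 671 and 617 nm emission | Repeats: Singlicate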
With `CCC(=O)Nc1c(C)n[nH]c1C`, the inhibition was 1.83% (inactive). To `CCOC(=O)c1c(C)[nH]c(C2=NNC(=NC(C)COC)SC2)c1C` (stereo not given) belongs -2.46% (inactive); to `COc1ccc(OCC(=O)Nc2nnc(-c3ccco3)s2)cc1`, 54.1% (active).

For `O=C(NCc1ccccn1)c1ccc2nc(-c3ccco3)c(-c3ccco3)nc2c1`, the inhibition was 77.7% (active).

For the compound `Cc1ccc(C(=O)N/C(=C/c2ccc(-c3cccc([N+](=O)[O-])c3)o2)C(=O)NCCCN(C)C)cc1`, the inhibition was -11.9% (inactive). With `CN(C)/C(CN1CCCCC1)=C1\N=C(c2ccccc2)OC1=O` the figure was -2.51% (inactive); with `O=C(O)CCCC(=O)N1N=C(c2ccco2)CC1c1ccco1` (stereo not given), -3.41% (inactive).

For `Cc1ccc2nc(-c3ccncc3)cc(C(=O)Nc3ccncc3)c2c1`, the inhibition was 8.74% (inactive). With `COc1ccc(S(=O)(=O)N2CCN(c3ncnc4c(-c5ccccc5)nsc34)CC2)cc1` the figure was 5.78% (inactive). With `CCOC(=O)CSc1nc2ccc(C)cc2n2cnnc12` the figure was -1.27% (inactive); with `CCOc1ccc(/C=C(/NC(=O)c2ccccc2)C(=O)NCCC(=O)O)cc1`, 2.36% (inactive); with `Cn1c2ccccc2c(=O)c2c(=O)n(Cc3ccco3)c(COc3ccccc3)nc21`, 47.9% (active). To `Cc1ccc(S(=O)(=O)NCCC(=O)OCC(=O)N(C)c2ccccc2)cc1` belongs -0.65% (inactive). On to `C[C@H]1CCC(=O)N([C@H](CSc2ccccc2)Cc2ccccc2)CC1`, for which the inhibition is -3.23% (inactive). With `CN(c1ccccc1)c1ccc(/C=c2\s/c(=C(/C#N)C(=O)C(C)(C)C)n(Cc3ccco3)c2=O)cc1`, the inhibition is 63.2% (active). In the case of `CCN(CC(=O)Nc1ccccc1OC)C(=O)Cn1cnc2ccccc2c1=O`, the inhibition was 0.63% (inactive). Turning to `Nc1nonc1-n1nnc(C(=O)N/N=C/C2CCCCC2)c1-c1ccccc1`, the inhibition is -6.4% (inactive). With `CCOC(=O)N1CCN(C(=O)CSc2nc(C)nc3c2c(=O)n(C)c(=O)n3C)CC1` the figure was -1.3% (inactive); with `CCC(c1nnnn1Cc1ccco1)N(Cc1cc2cc(OC)ccc2[nH]c1=O)C1CCCCC1` (stereo not given), 53.5% (active); with `CCOC(=O)c1c(C)n(C)c2ccc(OC)c(NC(=O)CN3CCC4(CC3)OCCO4)c12`, -1.2% (inactive). Turning to `COc1ccc2nc(SCc3ccccc3)nc(C)c2c1`, the inhibition was -8.86% (inactive).

Take `CN(CC(=O)Nc1cccc2c1CCCC2)S(=O)(=O)c1ccc(Cl)cc1`: the inhibition was 1.71% (inactive). As for `Cc1ccc(OCC(=O)Nc2nnc(-c3ccco3)s2)cc1`, the inhibition was 2.47% (inactive).

Turning to `CCN1C(=NCCc2cccnc2)N[C@@H](c2ccccc2)[C@H](C(=O)OC)[C@H]1C`, the inhibition was 8.18% (inactive). To `CN(C(=O)CC1C(=O)NCCN1Cc1ccc(F)cc1Cl)C1CCCCC1` (stereo not given) belongs -6.47% (inactive).

`COc1cccc(/C=C2\Sc3ccc(C(=O)NCC4CCCO4)cc3N(C)C2=O)c1` (stereo not given): the inhibition was 4.72% (inactive). With `Fc1cccc(Cl)c1CSc1ccc(-c2ccco2)nn1` the figure was 19.9% (inactive).

Consider `Cc1ccc(C(=O)Nc2cccc3ncccc23)cc1[N+](=O)[O-]`, for which the inhibition was 4.3% (inactive). To `Cc1ccc(NC(=O)c2c(NC(=O)CCC(=O)O)sc3c2CCCCC3)cc1` belongs 47.6% (active); to `Cc1ccc(-n2ncc3c2CC(C)(C)CC3NC(=O)CCc2cnn(C)c2)cc1` (stereo not given), -3.34% (inactive). Regarding `Cc1ccccc1NC(=O)CN1C(=O)N/C(=C\c2cccn2-c2cccc(C(=O)O)c2)C1=O`, the inhibition is -4.12% (inactive). With `Cc1c(C(=O)N/N=C/c2ccccc2)[nH]c2c([N+](=O)[O-])cccc12` the figure was 2.99% (inactive); with `CCOC(=O)c1cc(C#N)c(N2CCCCC2)nc1-c1ccccc1`, 13.8% (inactive). For the compound `Cc1ccc(CSCC2Nc3ccc(C(=O)N4CCN(c5ccc(F)cc5)CC4)cc3NC2=O)cc1` (stereo not given), the inhibition was 67% (active). As for `COC(=O)CCCC1=CC2=CC(=O)C(C)(OC(=O)c3cccs3)C(=O)C2=CN1c1cccc(C#N)c1` (stereo not given), the inhibition was 47.4% (active). To `COCCN1C=C2C(=O)C(C)(OC(=O)C3CCCC3)C(=O)C=C2C=C1c1ccsc1` (stereo not given) belongs -6.55% (inactive); to `O=C(CSc1nnc(-c2ccc([N+](=O)[O-])cc2)o1)Nc1ccccn1`, -13.9% (inactive); to `CC(=O)c1ccc(S(=O)(=O)N2CCN(C(=O)/C=C/c3ccc4ccccc4n3)CC2)cc1`, 34.5% (inactive). To `CC(C)c1ccc(N2CC(C(=O)Nc3nccs3)CC2=O)cc1` (stereo not given) belongs 3.92% (inactive). To `CCC(c1nnnn1Cc1ccco1)N(CCc1ccccc1)Cc1cc2ccc(OC)cc2[nH]c1=O` (stereo not given) belongs 14.3% (inactive).

In the case of `CNc1nnc(-c2ccco2)s1`, the inhibition is -7.57% (inactive). With `Cc1cc2c(cc1C)N(C(=O)CN1C(=O)c3ccccc3C1=O)C(C)(C)c1ssc(=S)c1-2` the figure was 20.8% (inactive). To `Cc1ccc(C)c2[nH]c(=O)c(CN(Cc3cccnc3)C(=S)NCc3ccco3)cc12` belongs 7.88% (inactive); to `O=C(Nc1ccccc1C(=O)N1CCCCC1)c1ccco1`, -1.76% (inactive). To `C=CCOC(=O)C1=C(C)NC(SCC(=O)OCC)=C(C#N)C1c1ccc(C)cc1` (stereo not given) belongs 59.5% (active).

On to `CCOC(=O)CSC1=C(C#N)C(c2sccc2C)CC(=O)N1` (stereo not given), for which the inhibition is 6.38% (inactive). To `CN(C)c1ccc(C(=S)N2CCN(C(=S)Nc3ccc(Cl)cc3)CC2)cc1` belongs 13% (inactive); to `Nc1ccc2nc3c(=O)[nH]c(=S)[nH]c3nc2c1`, 47.1% (active). With `COc1ccc(C(=O)c2c3ccc([N+](=O)[O-])cc3[n+]([O-])n2CCCN)cc1` the figure was 1.89% (inactive).

`COc1ccc(OCC(=O)NN2Cc3ccccc3C2=N)cc1`: the inhibition was -6.41% (inactive).

`CN(C(=O)COc1nnc(-c2cccs2)c(-c2cccs2)n1)c1ccccc1`: the inhibition was 49% (active). With `Cc1ccc(S(=O)(=O)N2CCC(C(=O)NCC3CCCO3)CC2)cc1` (stereo not given) the figure was 4.25% (inactive); with `CCOc1ccc(-c2nnn(CC(=O)N3CCN(c4ccc(OC)cc4)CC3)n2)cc1OCC`, 7.89% (inactive); with `O=C(CCCN1C(=O)/C(=C\c2ccccc2)SC1=S)Nc1ccccc1O`, 1.56% (inactive). To `Cc1cc2nc3c(=O)n(Cc4ccccc4)c(=O)[nH]c3nc2cc1N` belongs 7.8% (inactive).

For the origin of these results see PubChem BioAssay AID1899 (The Scripps Research Institute Molecular Screening Center, 2009).
